In the EternaBench riboswitch data:

System: MS2 coat protein
Test: apparent Kd, MS2 coat protein; higher = weaker binding; RNA-MaP array; FMN 200 µM where present
In short: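 Each design was made on Illumina sequencing-chip clusters by stalled E. coli RNA polymerase and titrated with SNAP-549-labelled MS2 coat protein from 0.7 or 1.5 nM, doubling to 3 µM, in the absence and then the presence of constant ligand. The buffer was 100 mM Tris-HCl pH 7.5, 80 mM KCl, 4 mM MgCl2, BSA, DTT, yeast tRNA and Tween-20. The apparent Kd is the median of filtered per-cluster fits of binding curves, with green signal normalised to red-channel RNA signal and control-cluster median Fmax.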

[1] = designed as: OFF switch for flavin mononucleotide, no ligand
[2] = ligand present: flavin mononucleotide, designed as: OFF switch for flavin mononucleotide
[3] = designed as: ON switch for flavin mononucleotide, no ligand
[4] = ligand present: flavin mononucleotide, designed as: ON switch for flavin mononucleotide

| Sequence | apparent Kd [1] [nM] | apparent Kd [2] [nM] | apparent Kd [3] [nM] | apparent Kd [4] [nM] |
| --- | --- | --- | --- | --- |
| CUUUUGUGAGGAUAUCAGUAGUUAAAUAAUAAAAUUACUACUGAGAAGGCACAUGAGGAUCACCCAUGUUCCUC | 36.4 | 201 |  |  |
| AGCUACGUUUCGUAGCAGUGUCAUCGAGAAGGCCUCAUUACAUGAGGAUCACCCAUGUGGACAUGGGAGGAUAUCGAUGAUACA |  |  | 487 | 212 |
| AGCUGUGGCCGAGGAUAUCUAACCUUCAUAACCGAAAUAUAAUCGGACAUGAGGAUCACCCAUGUAGAGAAGGCGGUCUCAGCA | 18.2 | 191 |  |  |
| GCUUGUAGAGGAUAUACAAGGGCCUUAGCGGAUAACACCGCACAUGAGGAUCACCCAUGUAGAAGGCUACCACC | 16.8 | 94.1 |  |  |
| GGUGCACGCACAGGAUAUCCGGCGGAGCUCGUCGGAGAAGGGUGACAUGAGGAUCACCCAUGUACGUGCAACUUAGUUUAAGAG |  |  | 20 | 19 |
| GUCAGCUCUUGAGGAUAUACAACACUGCUUCGGCAGUGUAUUAAGAUCACAUGAGGAUCACCCAUGUAGAAGGCACGAGCUGAU | 13.2 | 170 |  |  |
| AUUGUUUAUGUAGGAUAUGCCUGGCGUGCCUUUGCAGAAGGACAUGAGGAUCACCCAUGUAUUGCGGUCUGCGUUCAGAUCGCA | 33.2 | 44.3 |  |  |
| UGGUGGAAGCAGGAUAUGCUUGUUUUAUUGAUUGCAGAAGGGCUAACAUGAGGAUCACCCAUGUAAGAGGUGUU | 428 | 196 |  |  |
| AAAACAUGAGGAUCACCCAUGUAAAGAUCGGUCGAUGAAGGUGAGGAUAUACAAAACUUUAUGGAGUAGAAGGCACUGGGUUGA |  |  | 185 | 69.8 |
| GGCUGGUGAGCAGGAUAUGGUCGUGCCUUUGUUCGUGGUCCCACAUGAGGAUCACCCAUGUUCGACCAGAAGGGCUGACUUGAG | 31 | 18.9 |  |  |
| GUAACAUGAGGAUCACCCAUGUAUAGAACACUCAAUAGAUCUGAGGAUAUAGUAGAAUUUACAUACUAGAAGGCAGUGGGUACA |  |  | 55.2 | 29.6 |
| CUUUUGUGAGGAUAUCAGUAGUAAAUAAAUAAAAUUUCUACUGAGAAGGCACAUGAGGAUCACCCAUGUUCCUC | 38.5 | 220 |  |  |
| UAUGUGUCAGGAUAUUGUUAGUUUAGUUGUUUGUAUUAGUUCGAGAAGGGACAUGAGGAUCACCCAUGUUGUUU | 30.9 | 28.6 |  |  |
| GGUUGACAAAGUCAACCUUAACGAACAUGAGGAUCACCCAUGUAGGAUAUGCUACUCAAAGAGUAGCAGAAGGACAUGUGCCUU | 33 | 278 |  |  |
| CGAUGGUAGACAGGAUAUCGACCGGGAUACUAUGAAGACUAUAAACACAUGAGGAUCACCCAUGUCGAGAAGGGUCUCACAGCG | 37.1 | 60.9 |  |  |
| AUAUACGUUGAGGAUAUGCGAAUAAGUAUAGUUGCAGAAGGCGACACAUGAGGAUCACCCAUGUUCAUGGACAC | 28.2 | 44.6 |  |  |
| AGGCGGGUAGGAUAUGCGUACUUACGGGAAAGCUGAAUGGUACAUGAGGAUCACCCAUGUAGAAGGGCUCUGAA | 18.3 | 27 |  |  |
| UCCUCUGUAUGAGGAUAUCCGAAUACGUGAGGCGCUGCCGGCUCAUCAUCAGGAGAAGGCAUACAUGAGGAUCACCCAUGUCGA | 141 | 63.3 |  |  |
| AUCUUGUAAGGAUAUCGUGCAAGUUUCAAAAGAGGCUUGUGCGAGAAGGUACAUGAGGAUCACCCAUGUAGGUU | 26.2 | 71.2 |  |  |
| GCUAAGAGUGUGAGGAUAUGCUGGUCCUUGGAUCAGCAGAAGGCACAUGAGGAUCACCCAUGUGAAAACUUAGC | 23.3 | 89.6 |  |  |
| AAUGUCUGAGGAUAUCGUUUUUUGUACAUGAGGAUCACCCAUGUUUUAUUUUGUAUAUUACGAGAAGGCAGUGGAA | 24.1 | 18.5 |  |  |
| UUCCUCAUAACAUGAGGAUCACCCAUGUAUUAAUAGAUAACUGAGGAUAUACUAAUAAUGUUUAUGUAGAAGGCAGAUACAGAU | 49.6 | 106 |  |  |
| GUCGGAAACGACAAAAGUAGCAUAGGAGAAGGCAUGUCAUAAGACAUGAGGAUCACCCAUGUCCGUGAGGAUAUCCUAUGCUAC |  |  | 8.14 | 6.15 |
| ACAUGAGGAUCACCCAUGUAAAAUGAAGAAGGUAUAUACUUGAGGAUCACCCAUGUACAUGGGAAUAAGGAUAUUCUAAUAAUU |  |  | 13.5 | 12.6 |
| CCACUGUCAGGAUAUCGUGCAUAAGCGUUUACAUUUAUGUGCGAGAAGGGACAUGAGGAUCACCCAUGUAAACG | 417 | 653 |  |  |
| AAGUCAGCAGGAUAUGCGAUGUUGUGCUAGAUAGCGGGACCACAUGAGGAUCACCCAUGUAGAAGGGCUGGCUA | 34 | 22.5 |  |  |
| AUCAUGUAAGGAUAUCUUACAUGUGACUUCGGUCACUGUUCAGAGAAGGUACAUGAGGAUCACCCAUGUAGAAC | 18.8 | 28.4 |  |  |
| AAUUAAUUGUAGAAGGUACUUAAUUAUGUUAUGUAAGGAUAUACGUAAUUAUUACGACAUGUAUGACAUGAGGAUCACCCAUGU |  |  | 7.72 | 7.82 |

| Sequence | apparent Kd [1] [nM] | apparent Kd [2] [nM] | apparent Kd [3] [nM] | apparent Kd [4] [nM] |
| --- | --- | --- | --- | --- |
| ACUUUAUAUGAGAAGGUGAAGUGGAAACAUGAGGAUCACCCAUGUAAUACGAAGCGUAUUUUUAUCAAGGAUAUCAUAUAAAGA |  |  | 10.8 | 8.81 |
| GGUCGUCCCAUUAACAUGAGGAUCACCCAUGUCAAAAGACAUGAGGAUAUGGUACCUAAUUGGUACCAGAAGGCAUGGACGACC |  |  | 1210 | 115 |
| GACGUGUGAGGAUAUGCCGUGCCGGUCCGGAAGGUUCGGGUGCAGAAGGCACAUGAGGAUCACCCAUGUGUAAG | 23.4 | 32.5 |  |  |
| AGGAGACAUGAGGAUCACCCAUGUGCGAGGUGAAGAGGAUAUAGAAGAAGAAGAAAGAAACUAGAAGGCUUAAAAA |  |  | 220 | 244 |
| GUUACAUGAGGAUCACCCAUGUAUGUGUGGGAGUAAGUGUCUUAGGAUAUCUAUCAUUGAAUUUAAGAGAAGGAAGAUUGUUGU |  |  | 113 | 126 |
| GCGUUACAUGAGGAUCACCCAUGUGAGGAUAUGGUGCGGUACUGUCCUGUCGCGUACUCCAGAAGGCACGGGUG | 150 | 85.3 |  |  |
| UACAAUCUAUCUGAGGAUAUCAUGAUUAUAACAUGAGGAUCACCCAUGUGCAGGAAAACUGCAUAUGAGAAGGCAGAUAGAUUGU |  |  | 611 | 98 |
| GUAGAGUAAGGAUAUCGAGAAUAGGAUAGAAUGGAUAGAAUCGAGAAGGUACAUGAGGAUCACCCAUGUAAUGU | 20.3 | 18.6 |  |  |
| UAUGUGUGAGGAUAUGGUAAAGAUAAGAUGAUGAAAGAACUCCAGAAGGCACAUGAGGAUCACCCAUGUAGAUA | 22.8 | 45.6 |  |  |
| UGUGCGUUGAUCUUAGAUCGGAGUACAUGAGGAUCACCCAUGUAGGAUAUUCAAAGACGCAGAUAGAAGAAGGACAUAGGUUUC | 7.85 | 11.6 |  |  |
| AAACCACAUGAGGAUCACCCAUGUCAUAACCGUAGGGAGAAGAGAAGGGUGAGGGUGUAGCCUGCACAGGAUAUCUAGUGCCUC |  |  | 228 | 174 |
| CUCAGCUCGUCAGGAUAUACGUCACUGCUUCGGCAGUGUGGUAAGAUCACAUGAGGAUCACCCAUGUAGAAGGGACGAGCUGAU | 11.7 | 248 |  |  |
| GGUGCAAUGUAGAAGGCAGAUCUGAUUCAGAUCUGAGGAUAUACAUGAGGAUCACCCAUGUUAUGCACCAGCACGAGAGUGCAA | 6.57 | 12.6 |  |  |
| GGGCUGUCAGGAUAUGGGUUUGGGCCCGAAAGGGCCCGGGCCCAGAAGGGACAUGAGGAUCACCCAUGUGGCCC | 32.1 | 33.8 |  |  |
| AAAACAUACCGAGGAUAUUCAUAUAAUAAAUAAACAUGAGGAUCACCCAUGUGGCAAAAGCCUAGGGAGAAGGCGGAAUGCUAA |  |  | 36 | 22.4 |
| CCGCAGUUAGGAUAUACAUGAGGAUCACCCAUGUGUCCAUCUGUAAUAAGACAGGAUAGUAGAAGGAACUGGCG | 14.8 | 25.9 |  |  |
| AGUGUCAUCGAGAAGGCCUCAACAUGAGGAUCACCCAUGUUGCAAAAUGGGAGGAUAUCGCGCGAAAAGCUACGUUUCGUAGCA |  |  | 28.9 | 11.6 |
| UGUCAUUUACAGAAGGGUAGUUGGGUUUUACAUGAGGAUCACCCAUGUUUUACAGGAUAUGUGUUUUGUUAAUAUUAAAGUUCA | 72.9 | 113 |  |  |
| AUCAAUCGUGUAGGAUAUGCGUGGCGAAGCUAUGCAGAAGGACAUGAGGAUCACCCAUGUCUUUCUGUCUGUGUACAGACAGGA | 20.4 | 71.5 |  |  |
| GUCCGGCGUGUAGGAUAUGGAUCCGAUUAGGAUCCAGAAGGACAUGAGGAUCACCCAUGUACAUGUAAACAGUCAUCACCGGAG | 9.11 | 58.9 |  |  |
| AGACCGCUACGCCGGUUUCACGCACAGGAUAUGCGGUUACAUGAGGAUCACCCAUGUGGCCAUGUGUAGAAGGGUGGUUCGUGC |  |  | 37 | 30.1 |
| UCACGGUAUGUAGGAUAUGCAUAGCAUUGCUAUGCAGAAGGACAUGAGGAUCACCCAUGUAUGUAUUCCAUACUAAUCCCGUGG | 5.57 | 5.66 |  |  |
| GUGUACAGAGGAUAUACGGGAGCAUGGAAACAUGCAACCUCACAUGAGGAUCACCCAUGUAGAAGGCUGUACAC | 162 | 243 |  |  |
| GUGGUCAGACAUGAGGAUCACCCAUGUGGAAUAAAUAAGGAACAGGAUAUCUAAUAUAGGAUAUAAGAGAAGGGUUGGUUGGUG |  |  | 81.7 | 93.6 |
| UGUCAUAUAUAGAAGGGUAGUAGGGUUUUACAUGAGGAUCACCCAUGUAUUAUAGGAUAUGUGUAUAGUUUUUAUUCAAGUAUA | 32.8 | 25.4 |  |  |
| UGCGCUGAGGGAGGAUAUGACAUGAGGAUCACCCAUGUGGUAGGUUUCUUGUCAGAAGGCCCGCAUGUACCGAAUUAGGUUCGU | 112 | 18.3 |  |  |
| GCGCAGCCGGGUGAGGAUAUCGGUGGUAAAACAUGAGGAUCACCCAUGUCCGAAGCUCGGACUUCCGAGAAGGCGCCCAGCUGCA |  |  | 115 | 14.4 |
